Results: PubChem BioAssay
Inconclusive results are not listed.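 Rule for the calls, unless noted: active = inhibition over a set limit, the all-compound mean plus 3 SD, in both replicate runs; inconclusive = over that limit in just one replicate run; inactive = at or under that limit in both runs.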

How the values were obtained:
[1] = S. cerevisiae growth inhibition in permissive medium (OD615), pilot counter-assay for S. cerevisiae lifespan shortening project, permissive growth control (AID 705;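 active = growth inhibition above 25% in both replicates, a cutoff set 3 SD above the mean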); settings: OD615, 24 h, at 10 µM, active compounds read high
Outline: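 Material: engineered DeaD yeast; compound dosing: one dose 10 µM, DMSO 0.25% final; measure: yeast growth inhibition indicated by reduced 24 h OD615; detection: OD615 turbidity read; incubation: cells pre-grown 4 h, then 24 h compound exposure, 30 °C humidified; medium: permissive synthetic complete medium with raffinose and galactose carbon sources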

[2] = S. cerevisiae growth inhibition in restrictive medium, OD615, pilot screen, restrictive growth control, yeast lifespan reduction project (AID 706;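 active = growth inhibition above a set limit, 3 SD over mean compound inhibition, in both replicates, cut at about 43% in these data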;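 note: modified DeaD lifespan yeast strain shifted to restrictive glucose medium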); settings: OD615, 48 h, at 10 µM, active compounds read high
Outline: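 material = engineered S. cerevisiae DeaD strain | medium = glucose-based CSMM-D restrictive medium | times = 4 h pre-incubation, 48 h exposure at 30 °C | technique = OD615 absorbance reading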

[3] = doxorubicin toxicity protection in MRP-1 cells – H69AR cells, CellTiter-Glo, duplicate, MRP-1 activator project, pilot screen (AID 807;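 active = viability increase at or above a cutoff of the median across tested compounds plus 3 SD, cut at about 8.5% in these data, passing the limit was not always enough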;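 note: compound pretreatment 18-22 h then 72 h combined with doxorubicin; 0% = doxorubicin alone and 100% = vehicle without doxorubicin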); settings: H69AR viability with doxorubicin, CellTiter-Glo luminescence; at 10 µM; active compounds read high
[4] = viability of HCT116 without oncogenic beta-catenin – human colon tumor cells, pilot screen (AID 823;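 active = cell viability at or below a set limit in both duplicate runs, the limit being the all-compound median minus 4 SD, cut at about 23% in these data, passing the limit was not always enough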;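 note: 0% = wells killed by 20 µM Hyamine and 100% = untreated DMSO cell wells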); settings: HCT116 beta-catenin knockout viability, CellTiter-Glo, 60 h; at 10 µM; active compounds read low
[5] = viability of PTEN-null HCT116 cells – cell-based, HCT116 clonal line, CellTiter-Glo, pilot screen (AID 824;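 active = viability at or below 27.92% in each of two runs, the all-compound median minus 4 SD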;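 note: 0% = 20 µM Hyamine control and 100% = vehicle cell control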); settings: HCT116 PTEN-deleted viability, 60 h, at 10 µM, active compounds read low
[6] = RAM pathway blockade in budding yeast – dse1pr::URA3 reporter, 5-FOA selection, pilot screen (AID 869);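 note: 0% = DMSO wells with no growth and 100% = 10 µM 1-NA-PP1 with full growth; RAM network block rescues cells from 5-FOA so hits raise OD615 growth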; settings: S. cerevisiae dse1pr::URA3 5-FOA growth, OD615, 2 d; at 10 µM; active compounds read high; strain carries analog-sensitive mutant Cbk1 kinase
[7] = RAM signaling pathway blockade in yeast – S. cerevisiae, Pdr1DBD-CYC8 efflux-inhibited sensitized strain, primary screen (AID 1298;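 active = RAM network inhibition above 8.4% in each of two replicates, 3 SD over the compound average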;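 note: 0% = DMSO untreated cells without growth and 100% = 10 µM 1-NA-PP1 full growth; higher means more yeast growth rescued from 5-FOA killing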); settings: S. cerevisiae cbk1-as DSE1-URA3 strain, 5-FOA growth OD615, 2 d; at 50 µM; active compounds read high

Cn1c(-n2c(CCN3C(=O)c4ccccc4C3=O)nc3ccccc3c2=O)nc2ccccc21
inactive: growth inhibition [1] 1.63% | growth inhibition [2] -2.29% | viability increase [3] -4.94% | viability [4] 68.2% | viability [5] 81.2% | inhibition [6] 0.65% | RAM network inhibition [7] 2.45%

Cc1ccc(-n2ncc3c(NCCCn4ccnc4)ncnc32)c(C)c1
inactive: growth inhibition [1] -3.41% | growth inhibition [2] -7.83% | viability increase [3] -0.58% | viability [4] 88.8% | viability [5] 90.6% | inhibition [6] 1.5% | RAM network inhibition [7] 2.5%

CCc1nc(SCC(=O)Nc2ccc(C(=O)O)cc2)n[nH]1
inactive: growth inhibition [1] 11.2% | growth inhibition [2] 0.705% | viability increase [3] -1.05% | viability [4] 94.7% | viability [5] 98.4% | inhibition [6] -0.24% | RAM network inhibition [7] -2.73%

Cc1cccc(N2C(=O)SC(N(CC(=O)O)c3cccc(C)c3)C2=O)c1 (stereo not drawn)
inactive: growth inhibition [1] -12.5% | growth inhibition [2] 15.6% | viability increase [3] -3.96% | viability [4] 103% | viability [5] 99.1% | inhibition [6] 1.24% | RAM network inhibition [7] 5.06%

Cc1cccc(N(C(=O)Nc2ccccc2)C2=NCC(C)S2)c1 (stereo not drawn)
inactive: growth inhibition [1] -14.6% | growth inhibition [2] -6.9% | viability increase [3] 0.22% | viability [4] 103% | viability [5] 94.4% | inhibition [6] -0.8% | RAM network inhibition [7] 2.52%

CC(=O)Nc1c2c(nn1-c1cccc(Cl)c1)CS(=O)C2 (stereo not drawn)
inactive: growth inhibition [1] 3.89% | growth inhibition [2] -5.49% | viability increase [3] -0.33% | viability [4] 94.1% | viability [5] 100% | inhibition [6] 1.38% | RAM network inhibition [7] 0.11%

Cc1ccc2c(c1)NCC(C(=O)NC1CCC(C)CC1)O2 (stereo not drawn)
inactive: growth inhibition [1] -10.3% | growth inhibition [2] -4.18% | viability increase [3] 1.52% | viability [4] 98.4% | viability [5] 91.4% | inhibition [6] 1% | RAM network inhibition [7] 5.26%

COc1ccc(Cl)cc1N1C(=O)C2CCCN2C1c1ccccc1F (stereo not drawn)
inactive: growth inhibition [1] 2.31% | growth inhibition [2] -4.76% | viability increase [3] -3.84% | viability [4] 93% | viability [5] 95.1% | inhibition [6] 1.41% | RAM network inhibition [7] 1.3%

CC1CCCC(NC(=O)CSc2nnnn2C)C1C (stereo not drawn)
inactive: growth inhibition [1] -6.17% | growth inhibition [2] -10.1% | viability increase [3] 1.61% | viability [4] 95.5% | viability [5] 101% | inhibition [6] 1.29% | RAM network inhibition [7] 2.27%

CCOC(=O)c1ccc(NC(=O)C2CCN(S(=O)(=O)c3ccccc3)CC2)cc1
inactive: growth inhibition [1] -12.1% | growth inhibition [2] -10.7% | viability increase [3] -2.54% | viability [4] 66.4% | viability [5] 70.2% | inhibition [6] 1.47% | RAM network inhibition [7] 6.37%

CCOC(=O)NCc1ccc2[nH]c(C)cc2c1
inactive: growth inhibition [1] -16.1% | growth inhibition [2] -9.38% | viability increase [3] -1.52% | viability [4] 94.5% | viability [5] 97.1% | inhibition [6] -0.465% | RAM network inhibition [7] 4.71%

CC(C)(Oc1ccc(Cl)cc1)C(=O)N1CCN(c2ccccn2)CC1
inactive: growth inhibition [1] -7.41% | growth inhibition [2] 3.08% | viability increase [3] -2.47% | viability [4] 70.7% | viability [5] 76.1% | inhibition [6] 0.32% | RAM network inhibition [7] -1.34%

Cc1noc(NS(=O)(=O)c2ccc(NC(=O)CCn3c(=O)oc4ccccc43)cc2)c1C
inactive: growth inhibition [1] 0.07% | growth inhibition [2] -7.86% | viability increase [3] -1.22% | viability [4] 97.7% | viability [5] 96.2% | inhibition [6] 1.24% | RAM network inhibition [7] 6.07%

COc1cc(CC(=O)O)c(C(C)=O)cc1OC
inactive: growth inhibition [1] 0.26% | growth inhibition [2] 0.155% | viability increase [3] -1.29% | viability [4] 100% | viability [5] 102% | inhibition [6] 0.365% | RAM network inhibition [7] -0.36%

O=C(Cn1cc2c(n1)CCCC2)Nc1ccccc1Cl
inactive: growth inhibition [1] -4.82% | growth inhibition [2] -3.03% | viability increase [3] -1.53% | viability [4] 99.4% | viability [5] 98.9% | inhibition [6] 1.91% | RAM network inhibition [7] 1.47%

O=C(CCc1nc2ccccc2[nH]1)NCc1ccc2c(c1)OCO2
inactive: growth inhibition [1] -8.32% | growth inhibition [2] -4.06% | viability increase [3] -2.13% | viability [4] 97.8% | viability [5] 91.7% | inhibition [6] 2.1% | RAM network inhibition [7] 1.84%

CCOc1ccc(CCNC(=O)c2oc3c(c2C)-c2[nH]ncc2CC3)cc1OCC
inactive: growth inhibition [1] -11.9% | growth inhibition [2] -11.6% | viability increase [3] -2.93% | viability [4] 105% | viability [5] 92.7% | inhibition [6] 1.57% | RAM network inhibition [7] 9.8%

OC(C#CCN1CCCC1)c1ccccc1 (stereo not drawn)
inactive: growth inhibition [1] -1.08% | growth inhibition [2] -5.8% | viability increase [3] -0.22% | viability [4] 91.6% | viability [5] 98.8% | inhibition [6] 0.7% | RAM network inhibition [7] -0.43%

CC(=O)Oc1c(Cl)c(N2CCOCC2)c(OC(C)=O)c2ccccc12
inactive: growth inhibition [1] -22.8% | growth inhibition [2] -7.78% | viability increase [3] -6.81% | viability [4] 70.4% | viability [5] 79% | inhibition [6] -0.75% | RAM network inhibition [7] 2.47%

COc1ccc(-c2nc(CNS(=O)(=O)c3cc(OC)ccc3OC)cs2)cc1
inactive: growth inhibition [1] 2.43% | growth inhibition [2] 5.36% | viability increase [3] -1.76% | viability [4] 92% | viability [5] 89.7% | inhibition [6] 0.53% | RAM network inhibition [7] 5.82%

Cc1ccc(C(=O)c2ccccc2C(=O)O)c(O)c1
inactive: growth inhibition [1] -15.6% | growth inhibition [2] -4.92% | viability increase [3] 0.69% | viability [4] 94.8% | viability [5] 106% | inhibition [6] 0.835% | RAM network inhibition [7] 5.69%

Cc1ccc(-c2noc(CN(C(=O)c3cccc(Br)c3)C(C)C)n2)cc1
inactive: growth inhibition [1] 0.485% | growth inhibition [2] -2.63% | viability increase [3] 1.98% | viability [4] 92.5% | viability [5] 85.3% | inhibition [6] 2.58% | RAM network inhibition [7] 10%

CCOc1ccc(C2CC(c3cccc(OC)c3)n3nc(N)nc3N2)cc1 (stereo not drawn)
inactive: growth inhibition [1] 0.02% | growth inhibition [2] 5.62% | viability increase [3] 0.88% | viability [4] 109% | viability [5] 92.3% | inhibition [6] 0.875% | RAM network inhibition [7] 4.58%

COc1ccccc1N(CC(=O)Nc1ccccc1C)S(C)(=O)=O
inactive: growth inhibition [1] -5.63% | growth inhibition [2] -10.8% | viability increase [3] -3.72% | viability [4] 94.7% | viability [5] 95.7% | inhibition [6] 1.12% | RAM network inhibition [7] 1.62%
